A word on the IC50: it is the point on the concentration scale where inhibition reaches its midpoint. Low values mean higher potency, high ones lower potency. As usually defined, the inhibition is how much of the control response was suppressed.

This is an account of results in ChEMBL document CHEMBL4828755, “A sulfonyl fluoride derivative inhibits EGFRL858R/T790M/C797S by covalent modification of the catalytic lysine” (Eur J Med Chem, 2021).

Experiment [1] addresses Epidermal growth factor receptor (Homo sapiens, UniProt P00533, C797S/L858R/T790M). The experiment can be described thus: Inhibition of EGFR L858R/T790M/C797S triple mutant (unknown origin) using […] preincubated with enzyme and ATP at 10XKm for 3 hrs followed by substrate addition and measured after 1 hr by TR-FRET assay. For orientation: In TR-FRET formats the signal depends on donor and acceptor labels being close together.

Experiment [2] deals with Epidermal growth factor receptor (Homo sapiens, UniProt P00533). Format: ADME.
Experiment [3] addresses T1, Aurora kinase A (Homo sapiens) (UniProt O14965).
T1 sequence (whole entry): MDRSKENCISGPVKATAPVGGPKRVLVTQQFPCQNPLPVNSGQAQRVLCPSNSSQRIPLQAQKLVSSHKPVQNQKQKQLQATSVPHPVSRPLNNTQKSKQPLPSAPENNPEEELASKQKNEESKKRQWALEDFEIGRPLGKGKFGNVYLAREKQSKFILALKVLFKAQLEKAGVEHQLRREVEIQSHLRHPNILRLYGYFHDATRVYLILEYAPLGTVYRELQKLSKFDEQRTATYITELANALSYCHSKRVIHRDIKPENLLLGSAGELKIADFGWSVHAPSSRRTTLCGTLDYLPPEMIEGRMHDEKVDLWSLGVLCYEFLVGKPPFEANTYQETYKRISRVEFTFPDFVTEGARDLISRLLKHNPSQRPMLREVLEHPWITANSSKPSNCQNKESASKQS
The experiment is described as follows: Inhibition of His-tagged human full length recombinant AURKA expressed in baculovirus expression system at 1 uM by Z'-LYTE assay. In short, it runs like this:
(§1)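 Z'-LYTE FRET kinase panel; phosphorylation of a reference peptide measured with ATP at each enzyme's Km. Compounds tested in 1% DMSO at 0.1 and/or 1 μM. Values are means of two independent experiments with standard deviations.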

For experiment [4], the target named is Cyclin-dependent kinase 2 (Homo sapiens) (UniProt P24941). The experiment is described as follows: Inhibition of human recombinant CDK2 at 1 uM by Z'-LYTE assay. In short, it runs like this: as §1
The target of experiment [5] is Tyrosine-protein kinase Blk (Homo sapiens) (UniProt P51451). The experiment is described as follows: Inhibition of His-tagged human full length recombinant BLK expressed in baculovirus expression system at 1 uM by Z'-LYTE assay. In outline:
as §1

The target in experiment [6] is Tyrosine-protein kinase Lck (Homo sapiens) (UniProt P06239). The experiment can be described thus: Inhibition of human recombinant LCK at 1 uM by Z'-LYTE assay. In short, it runs like this: as §1
For experiment [7], the target named is Tyrosine-protein kinase JAK1 (Homo sapiens) (UniProt P23458). The experiment can be described thus: Inhibition of GST-tagged human recombinant JAK1 (866 to 1154 residues) expressed in baculovirus expression system at 1 uM by Z'-LYTE assay. In outline: as §1
Experiment [8] has as its target Mitogen-activated protein kinase 14 (Homo sapiens) (UniProt Q16539). The experiment can be described thus: Inhibition of GST-tagged human full length recombinant p38 alpha expressed in Escherichia coli at 1 uM by Z'-LYTE assay. In short, it runs like this:
as §1

Experiment [9] deals with Rho-associated protein kinase 1 (Homo sapiens) (UniProt Q13464). The experiment can be described thus: Inhibition of GST-tagged human recombinant ROCK1 (1 to 535 residues) expressed in baculovirus expression system at 1 uM by Z'-LYTE assay. In outline:
as §1

For experiment [10], the target named is Vascular endothelial growth factor receptor 2 (Homo sapiens) (UniProt P35968). The experiment can be described thus: Inhibition of His-tagged human recombinant VEGFR2 (789 to 1356 residues) expressed in baculovirus expression system at 1 uM by Z'-LYTE assay. In short, it runs like this:
as §1

Experiment [11] concerns Epidermal growth factor receptor (Homo sapiens), P00533 [L858R,T790M,C797S]. The experiment can be described thus: Inhibition of EGFR L858R/T790M/C797S triple mutant (unknown origin) expressed in mouse Ba/F3 cells assessed as inhibition of EGF-stimulated receptor phosphorylation incubated for 4 hrs followed by EGF stimulation for 10 mins by western blot analysis. The conditions noted are these: BaF3, dose 10-1000 nM, time 250.0 min. Format: cell-based. In outline: (§2)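 Ba/F3 cells expressing EGFR L858R/T790M/C797S were treated for 4 h across increasing concentrations (DMSO ≤0.1%), then stimulated with 100 ng/ml EGF for 10 min. Lysates were immunoblotted for pEGFR (Tyr1068), EGFR and actin.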
Background: A western blot detects proteins with antibodies after separation by electrophoresis.

The test system is the same in experiment [12]. The experiment can be described thus: Inhibition of EGFR L858R/T790M/C797S triple mutant (unknown origin) expressed in mouse Ba/F3 cells assessed as inhibition of EGF-stimulated receptor phosphorylation at 500 nM incubated for 4 hrs followed by EGF stimulation for 10 mins by western blot analysis. Format: cell-based. The conditions noted are these: BaF3, time 250.0 min. In outline:
as §2

The target of experiment [13] is Mitogen-activated protein kinase 3 (Homo sapiens) (UniProt P27361). The experiment can be described thus: Inhibition of GST-tagged human full length recombinant ERK1 expressed in Escherichia coli at 100 to 1000 nM by Z'-LYTE assay. The settings on record: dose 100-1000 nM.
The target in experiment [14] is T2, Inhibitor of nuclear factor kappa-B kinase subunit beta (Homo sapiens) (UniProt O14920).
T2 sequence (whole entry): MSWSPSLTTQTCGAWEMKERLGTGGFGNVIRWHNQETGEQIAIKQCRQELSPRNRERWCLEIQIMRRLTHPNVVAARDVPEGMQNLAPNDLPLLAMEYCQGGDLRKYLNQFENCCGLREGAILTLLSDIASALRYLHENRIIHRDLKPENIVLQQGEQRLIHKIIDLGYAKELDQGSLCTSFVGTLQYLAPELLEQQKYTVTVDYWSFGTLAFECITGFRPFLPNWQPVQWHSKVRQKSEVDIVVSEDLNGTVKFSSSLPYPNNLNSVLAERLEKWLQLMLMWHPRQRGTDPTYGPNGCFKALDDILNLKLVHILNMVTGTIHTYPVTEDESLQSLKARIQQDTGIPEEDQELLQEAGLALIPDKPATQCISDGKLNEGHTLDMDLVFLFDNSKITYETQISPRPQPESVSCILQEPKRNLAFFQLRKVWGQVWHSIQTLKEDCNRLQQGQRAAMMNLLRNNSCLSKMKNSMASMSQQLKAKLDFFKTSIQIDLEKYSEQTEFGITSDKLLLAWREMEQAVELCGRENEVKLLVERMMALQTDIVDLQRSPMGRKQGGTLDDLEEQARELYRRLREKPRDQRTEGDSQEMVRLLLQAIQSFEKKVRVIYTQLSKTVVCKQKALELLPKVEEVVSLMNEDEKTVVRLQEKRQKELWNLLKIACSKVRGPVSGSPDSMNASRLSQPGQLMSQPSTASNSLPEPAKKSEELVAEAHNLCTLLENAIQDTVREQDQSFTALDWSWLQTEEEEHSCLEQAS
The experiment can be described thus: Inhibition of GST-tagged human full length recombinant IKKbeta expressed in baculovirus expression system at 100 to 1000 nM by Z'-LYTE assay. The settings on record: dose 100-1000 nM.

Experiment [15] has as its target Tyrosine-protein kinase JAK1 (Homo sapiens) (UniProt P23458). The experiment is described as follows: Inhibition of GST-tagged human recombinant JAK1 (866 to 1154 residues) expressed in baculovirus expression system at 100 to 1000 nM by Z'-LYTE assay. The settings on record: dose 100-1000 nM.
Experiment [16] has as its target Platelet-derived growth factor receptor alpha (Homo sapiens) (UniProt P16234). The experiment can be described thus: Inhibition of GST-tagged human recombinant PDGFR alpha (550 to 1089 residues) expressed in baculovirus expression system at 100 to 1000 nM by Z'-LYTE assay. The conditions noted are these: dose 100-1000 nM.
The target of experiment [17] is Rho-associated protein kinase 1 (Homo sapiens) (UniProt Q13464). The experiment is described as follows: Inhibition of GST-tagged human recombinant ROCK1 (1 to 535 residues) expressed in baculovirus expression system at 100 to 1000 nM by Z'-LYTE assay. The conditions noted are these: dose 100-1000 nM.

Active and inactive are the calls of the source. The rule behind the calls is not given here.

Tyrosine-protein kinase JAK1 (Homo sapiens), sequence (P23458 whole entry, the tested form may be a part): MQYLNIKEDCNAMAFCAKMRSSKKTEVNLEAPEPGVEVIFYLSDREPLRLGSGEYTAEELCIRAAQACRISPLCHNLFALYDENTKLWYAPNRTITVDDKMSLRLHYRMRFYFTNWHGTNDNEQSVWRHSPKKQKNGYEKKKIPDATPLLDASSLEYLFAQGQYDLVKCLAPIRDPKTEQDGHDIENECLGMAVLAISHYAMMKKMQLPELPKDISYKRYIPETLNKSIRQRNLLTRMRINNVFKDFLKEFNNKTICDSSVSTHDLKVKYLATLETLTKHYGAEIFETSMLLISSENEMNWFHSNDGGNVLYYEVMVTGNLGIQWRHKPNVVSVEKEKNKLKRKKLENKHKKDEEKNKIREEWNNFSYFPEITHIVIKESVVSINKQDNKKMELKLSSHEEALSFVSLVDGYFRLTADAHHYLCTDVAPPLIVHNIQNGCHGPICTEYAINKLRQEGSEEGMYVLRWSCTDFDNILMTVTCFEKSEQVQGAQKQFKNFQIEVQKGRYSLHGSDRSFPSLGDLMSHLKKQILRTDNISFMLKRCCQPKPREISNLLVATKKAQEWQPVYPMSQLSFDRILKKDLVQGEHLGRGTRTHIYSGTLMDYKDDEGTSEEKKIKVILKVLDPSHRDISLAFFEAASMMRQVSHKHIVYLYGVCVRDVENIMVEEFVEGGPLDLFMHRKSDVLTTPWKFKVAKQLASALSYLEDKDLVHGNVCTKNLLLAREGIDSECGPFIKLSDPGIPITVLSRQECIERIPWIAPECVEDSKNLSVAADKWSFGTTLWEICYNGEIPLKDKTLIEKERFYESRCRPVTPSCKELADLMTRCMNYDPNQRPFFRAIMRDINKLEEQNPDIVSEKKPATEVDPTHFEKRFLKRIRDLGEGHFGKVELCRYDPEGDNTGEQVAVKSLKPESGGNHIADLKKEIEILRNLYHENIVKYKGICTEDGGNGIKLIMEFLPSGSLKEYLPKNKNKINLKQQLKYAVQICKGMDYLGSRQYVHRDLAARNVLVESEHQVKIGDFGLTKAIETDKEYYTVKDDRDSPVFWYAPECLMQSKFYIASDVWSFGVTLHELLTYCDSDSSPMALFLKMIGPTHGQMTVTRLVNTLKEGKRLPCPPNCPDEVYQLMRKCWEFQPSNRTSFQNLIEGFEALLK
Rho-associated protein kinase 1 (Homo sapiens), sequence (Q13464 2-1354 limits assumed): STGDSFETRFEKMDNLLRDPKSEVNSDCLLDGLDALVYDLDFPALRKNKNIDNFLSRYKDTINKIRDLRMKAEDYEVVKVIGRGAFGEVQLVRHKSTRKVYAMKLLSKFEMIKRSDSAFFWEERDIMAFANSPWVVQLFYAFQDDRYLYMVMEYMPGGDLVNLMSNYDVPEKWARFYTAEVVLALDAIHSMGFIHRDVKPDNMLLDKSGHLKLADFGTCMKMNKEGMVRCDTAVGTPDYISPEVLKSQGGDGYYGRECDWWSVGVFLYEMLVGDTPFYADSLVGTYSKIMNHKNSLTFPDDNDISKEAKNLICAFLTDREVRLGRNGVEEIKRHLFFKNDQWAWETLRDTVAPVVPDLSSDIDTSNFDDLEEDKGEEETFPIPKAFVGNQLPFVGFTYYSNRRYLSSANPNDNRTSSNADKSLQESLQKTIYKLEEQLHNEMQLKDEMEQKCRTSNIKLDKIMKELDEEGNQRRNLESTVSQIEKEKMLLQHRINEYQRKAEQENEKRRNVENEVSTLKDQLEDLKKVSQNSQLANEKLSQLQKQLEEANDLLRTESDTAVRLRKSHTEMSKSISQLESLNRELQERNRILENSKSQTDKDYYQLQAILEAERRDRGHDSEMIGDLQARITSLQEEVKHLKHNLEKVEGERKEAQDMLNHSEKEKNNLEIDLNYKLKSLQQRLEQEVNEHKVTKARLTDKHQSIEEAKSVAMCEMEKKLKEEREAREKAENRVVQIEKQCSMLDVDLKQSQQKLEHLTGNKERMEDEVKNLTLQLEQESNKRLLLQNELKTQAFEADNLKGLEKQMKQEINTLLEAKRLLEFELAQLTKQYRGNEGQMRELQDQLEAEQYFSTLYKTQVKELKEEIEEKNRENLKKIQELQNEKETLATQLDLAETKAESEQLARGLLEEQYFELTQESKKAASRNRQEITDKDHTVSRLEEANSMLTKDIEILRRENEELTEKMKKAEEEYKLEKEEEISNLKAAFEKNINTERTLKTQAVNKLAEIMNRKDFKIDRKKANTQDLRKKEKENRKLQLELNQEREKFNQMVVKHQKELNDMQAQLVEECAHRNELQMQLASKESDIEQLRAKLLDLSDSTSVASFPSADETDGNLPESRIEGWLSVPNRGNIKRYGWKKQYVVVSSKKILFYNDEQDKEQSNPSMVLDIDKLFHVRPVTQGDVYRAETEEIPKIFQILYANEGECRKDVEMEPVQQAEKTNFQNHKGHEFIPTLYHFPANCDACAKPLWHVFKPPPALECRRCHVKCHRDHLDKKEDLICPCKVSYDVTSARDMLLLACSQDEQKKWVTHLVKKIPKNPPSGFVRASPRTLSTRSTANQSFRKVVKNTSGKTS
Epidermal growth factor receptor (Homo sapiens), P00533 [L858R,T790M,C797S], sequence (P00533 whole entry T790M/C797S/L858R): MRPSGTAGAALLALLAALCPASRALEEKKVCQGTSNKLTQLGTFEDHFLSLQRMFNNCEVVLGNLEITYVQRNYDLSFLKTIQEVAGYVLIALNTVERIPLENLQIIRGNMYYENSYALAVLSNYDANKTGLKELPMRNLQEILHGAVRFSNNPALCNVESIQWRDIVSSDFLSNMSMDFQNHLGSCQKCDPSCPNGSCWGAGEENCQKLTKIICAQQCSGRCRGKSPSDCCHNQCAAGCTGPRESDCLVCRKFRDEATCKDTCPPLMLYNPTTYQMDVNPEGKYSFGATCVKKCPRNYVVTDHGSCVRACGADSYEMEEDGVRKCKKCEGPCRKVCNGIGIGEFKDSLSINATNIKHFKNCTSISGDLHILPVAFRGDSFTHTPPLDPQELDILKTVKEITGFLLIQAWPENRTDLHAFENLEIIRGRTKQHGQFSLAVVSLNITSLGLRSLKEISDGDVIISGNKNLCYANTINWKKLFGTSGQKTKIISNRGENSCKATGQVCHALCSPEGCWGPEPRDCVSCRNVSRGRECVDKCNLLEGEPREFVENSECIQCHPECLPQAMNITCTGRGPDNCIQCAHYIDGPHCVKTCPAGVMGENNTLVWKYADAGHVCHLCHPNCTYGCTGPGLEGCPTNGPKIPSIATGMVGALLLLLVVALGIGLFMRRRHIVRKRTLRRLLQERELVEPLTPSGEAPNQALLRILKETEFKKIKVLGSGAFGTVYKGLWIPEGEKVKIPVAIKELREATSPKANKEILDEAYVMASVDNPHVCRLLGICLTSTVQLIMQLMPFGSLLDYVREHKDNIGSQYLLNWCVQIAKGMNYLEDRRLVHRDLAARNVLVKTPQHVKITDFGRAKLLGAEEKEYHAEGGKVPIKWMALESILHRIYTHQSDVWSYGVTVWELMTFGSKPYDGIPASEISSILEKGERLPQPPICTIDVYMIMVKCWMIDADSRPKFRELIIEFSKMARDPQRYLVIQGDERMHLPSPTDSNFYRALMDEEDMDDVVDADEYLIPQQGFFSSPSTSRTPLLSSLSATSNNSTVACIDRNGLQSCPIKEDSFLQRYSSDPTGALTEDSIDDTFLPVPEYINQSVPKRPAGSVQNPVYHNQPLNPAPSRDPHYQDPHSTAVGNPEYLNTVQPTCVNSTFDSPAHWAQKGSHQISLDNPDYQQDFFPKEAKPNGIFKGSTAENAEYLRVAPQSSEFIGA
Mitogen-activated protein kinase 3 (Homo sapiens), sequence (P27361 whole entry): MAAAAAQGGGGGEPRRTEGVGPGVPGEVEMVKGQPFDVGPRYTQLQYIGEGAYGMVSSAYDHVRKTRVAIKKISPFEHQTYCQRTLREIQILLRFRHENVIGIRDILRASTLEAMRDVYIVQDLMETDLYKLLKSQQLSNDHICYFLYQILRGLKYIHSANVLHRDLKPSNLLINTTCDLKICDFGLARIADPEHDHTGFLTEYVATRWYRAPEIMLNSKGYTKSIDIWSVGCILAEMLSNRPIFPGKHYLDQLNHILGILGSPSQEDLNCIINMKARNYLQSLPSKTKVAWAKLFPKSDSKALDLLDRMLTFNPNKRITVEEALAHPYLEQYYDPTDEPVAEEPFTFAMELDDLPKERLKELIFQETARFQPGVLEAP
Tyrosine-protein kinase Blk (Homo sapiens), sequence (P51451 2-505 limits assumed): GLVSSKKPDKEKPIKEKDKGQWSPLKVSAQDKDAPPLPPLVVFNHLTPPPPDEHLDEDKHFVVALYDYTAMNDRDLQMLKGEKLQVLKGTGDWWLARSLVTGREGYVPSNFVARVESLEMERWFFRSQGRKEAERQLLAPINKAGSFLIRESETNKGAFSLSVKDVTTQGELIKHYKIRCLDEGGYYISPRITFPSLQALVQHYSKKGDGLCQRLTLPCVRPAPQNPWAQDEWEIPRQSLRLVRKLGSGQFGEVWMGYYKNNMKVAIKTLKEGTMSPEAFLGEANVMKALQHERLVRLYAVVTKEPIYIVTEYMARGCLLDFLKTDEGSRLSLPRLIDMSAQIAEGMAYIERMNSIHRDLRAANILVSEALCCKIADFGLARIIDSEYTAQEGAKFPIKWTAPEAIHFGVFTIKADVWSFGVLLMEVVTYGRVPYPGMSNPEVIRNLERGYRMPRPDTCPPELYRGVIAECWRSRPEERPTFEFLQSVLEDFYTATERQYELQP
Mitogen-activated protein kinase 14 (Homo sapiens), sequence (Q16539 whole entry): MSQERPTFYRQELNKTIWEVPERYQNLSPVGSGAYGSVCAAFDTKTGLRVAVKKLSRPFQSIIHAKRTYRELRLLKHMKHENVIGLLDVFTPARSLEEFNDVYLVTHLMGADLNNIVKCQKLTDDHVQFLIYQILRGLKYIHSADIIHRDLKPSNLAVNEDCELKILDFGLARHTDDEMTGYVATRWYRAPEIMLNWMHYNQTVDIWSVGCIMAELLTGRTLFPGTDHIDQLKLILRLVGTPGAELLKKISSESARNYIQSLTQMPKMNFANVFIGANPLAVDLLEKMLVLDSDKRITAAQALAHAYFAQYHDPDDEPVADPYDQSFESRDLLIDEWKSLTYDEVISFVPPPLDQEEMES

`COc1cc(N2CCN(C(C)=O)CC2)ccc1Nc1ncc(Cl)c(Nc2ccc(NCc3ccc(S(=O)(=O)F)cc3)cc2)n1`: the IC50 in experiment [1] stood at 23 nM; in experiment [2], 30 nM. Moreover, the inhibition in [3] is 100%; in experiment [4], 100%; in experiment [5] it was 100%; in [6], 100%; in experiment [8], less than 25%; in [9] it was less than 25%. Further, the inhibition was less than 25% in experiment [10], “Dose-Dependent Effect” in experiment [11] and 100% in experiment [12]. In addition, the inhibition result in [7] was “Active”.

Regarding `C#CCNC(=O)c1cc(Nc2cc(C3CC3)[nH]n2)nc(N2CCN(Cc3ccc(S(=O)(=O)F)cc3)CC2)n1`, the inhibition entry in experiment [13], in experiment [14], in [15], in experiment [16] and in experiment [17] was “inactive” each time.
